# Assay results as given in ChEMBL document CHEMBL4715791, “Enhancing Therapeutic Efficacy of Cisplatin by Blocking DNA Damage Repair” (ACS Med Chem Lett, 2016).
# The source made the active and inactive calls. The rule behind the calls is not given here.
# How the values were obtained:
# [1] = test system: A549; experiment: Induction of apoptosis in human A549 cells at 32.7 uM measured after 24 hrs by annexinV-FITC/propidium iodide staining based flow cytometry relative to control; format: functional
# [2] = test system: HeLa; experiment: Inhibition of PP2A in human HeLa cells assessed as increase in phosphorylated ERK expression level at 2.5 uM measured after 24 hrs in presence of cisplatin by Hoechst staining based immunofluorescence assay; format: cell-based
# [3] = test system: HeLa; experiment: Anticancer activity against human HeLa cells assessed as reduction in cell viability at 1 to 100 uM by MTT assay; format: functional, cell-based; conditions: dose 1-100 µM, time 24-72 hrs, TDE = time-dependent effect
# [4] = test system: A549; experiment: Induction of cell cycle arrest in human A549 cells assessed as accumulation at S phase at 32.7 uM measured after 24 hrs by propidium iodide/RNase staining based flow cytometry (reference value: 27.5 %); format: functional
# [5] = test system: U14; experiment: Antitumor activity against mouse U14 cells implanted in Kunming mouse assessed as tumor growth inhibition at 1.5 mg/kg, ip administered on day 2, 5, 8 measured after 1 week by caliper method; format: functional, organism-based; conditions: time 1.0 weeks
# Method in brief: (§1)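 KM mice bearing subcutaneous U14 mouse cervical cancer xenografts. Groups received saline, cisplatin 5 mg/kg, compound 1.5 mg/kg, or both (1:1 molar ratio). Relative tumor volume followed over about 2 weeks.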
# [6] = test system: HeLa; experiment: Inhibition of PP2A in human HeLa cells assessed as increase in phosphorylated ERK expression level at 2.5 uM measured after 24 hrs by Hoechst staining based immunofluorescence assay; format: cell-based
# [7] = test system: HeLa; experiment: Effect on total Akt expression in human HeLa cells at 2.5 uM measured after 24 hrs by Hoechst staining based immunofluorescence assay; format: functional, cell-based
# [8] = test system: HeLa; experiment: Induction of cell cycle arrest in human HeLa cells assessed as accumulation at S phase at 6.8 uM measured after 24 hrs by propidium iodide/RNase staining based flow cytometry (reference value: 27.21 %); format: functional
# [9] = test system: HeLa; experiment: Effect on total ERK level in human HeLa cells at 2.5 uM measured after 24 hrs in presence of cisplatin by Hoechst staining based immunofluorescence assay; format: functional, cell-based
# [10] = test system: HeLa; experiment: Synergistic anticancer activity against human HeLa cells assessed as combination index at cisplatin to compound ratio of 1:1 measured after 24 to 72 hrs by MTT based Chou-Talalay method; format: functional; conditions: time 24-72 hrs
# Method in brief: (§2)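 Cisplatin and compound given together at fixed molar ratios. Viability read by MTT. Combination index computed at 50% inhibition (CI50); below 1 = synergism, 1 = additivity, above 1 = antagonism. Tested at 24, 48 and 72 h incubation.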
# [11] = test system: A549; experiment: Induction of cell cycle arrest in human A549 cells assessed as accumulation at G1 phase at 32.7 uM measured after 24 hrs by propidium iodide/RNase staining based flow cytometry (reference value: 60.8 %); format: functional
# [12] = test system: HeLa; experiment: Antagonistic anticancer activity against human HeLa cells assessed as combination index at cisplatin to compound ratio of 1:2 measured after 48 to 72 hrs by MTT based Chou-Talalay method; format: functional; conditions: time 48-72 hrs; method in brief: as §2
# [13] = test system: U14; experiment: Antitumor activity against mouse U14 cells implanted in Kunming mouse assessed as tumor growth inhibition at 1.5 mg/kg, ip administered on day 2, 5, 8 measured after 2 weeks by caliper method; format: functional, organism-based; method in brief: as §1
# [14] = test system: HeLa; experiment: Effect on tubulin expression in human HeLa cells at 2.5 uM measured after 24 hrs in presence of cisplatin by DAPI staining based immunofluorescence assay
# [15] = Potentiation of cisplatin-induced antitumor activity against mouse U14 cells implanted in Kunming mouse assessed as tumor volume at 1.5 mg/kg, ip administered on day 2, 5, 8 cotreated with cisplatin at 5 mg/kg, ip on day 1, 4, 7 and measured at day 10 by caliper method (reference value: 178 +/- 33 mm3); format: functional; conditions: time 10 day; method in brief: as §1
# [16] = test system: HeLa; experiment: Potentiation of cisplatin-induced cell cycle arrest in human HeLa cells assessed as accumulation at S phase at 6.8 uM measured after 24 hrs in presence of cisplatin by propidium iodide/RNase staining based flow cytometry (reference value: 27.18 %); format: functional
# [17] = Toxicity in Kunming mouse implanted with mouse U14 cells assessed as reduction in body weight at 1.5 mg/kg, ip administered on day 2, 5, 8 cotreated with cisplatin at 5 mg/kg, ip on day 1, 4, 7 and measured after 2 weeks; format: organism-based; conditions: in vivo, 336 h
# Method in brief: (§3)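 U14-xenografted KM mice given saline, cisplatin 5 mg/kg, compound 1.5 mg/kg or both. Body weight monitored as a measure of systemic toxicity.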
# [18] = test system: HeLa; experiment: Inhibition of PP2A in human HeLa cells assessed as increase in phosphorylated AKT expression level at 2.5 uM measured after 24 hrs by Western blot analysis; format: cell-based
# Method in brief: (§4)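 HeLa cells exposed 24 h to cisplatin, compound or the combination. P-Akt and P-ERK read by Western blot.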
# [19] = test system: HeLa; experiment: Effect on tubulin expression in human HeLa cells at 2.5 uM measured after 24 hrs by Hoechst staining based immunofluorescence assay; format: functional, cell-based
# [20] = test system: HeLa; experiment: Inhibition of PP2A in human HeLa cells assessed as increase in phosphorylated Akt expression level at 2.5 uM measured after 24 hrs by Hoechst staining based immunofluorescence assay; format: cell-based
# [21] = test system: HeLa; experiment: Induction of cell cycle arrest in human HeLa cells assessed as accumulation at G1 phase at 6.8 uM measured after 24 hrs by propidium iodide/RNase staining based flow cytometry (reference value: 62.27 %); format: functional
# [22] = test system: A549; experiment: Potentiation of cisplatin-induced cell cycle arrest in human A549 cells assessed as accumulation at S phase at 32.7 uM measured after 24 hrs in presence of cisplatin by propidium iodide/RNase staining based flow cytometry (reference value: 21.52 %); format: functional
# [23] = test system: HeLa; experiment: Induction of cell cycle arrest in human HeLa cells assessed as accumulation at G2/M phase at 6.8 uM measured after 24 hrs by propidium iodide/RNase staining based flow cytometry (reference value: 10.52 %); format: functional
# [24] = test system: HeLa; experiment: Anticancer activity against human HeLa cells assessed as reduction in cell viability measured after 24 to 72 hrs by MTT assay; format: functional, cell-based; conditions: dose 1-100 µM, time 24-72 hrs
# Method in brief: (§5)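 MTT viability assay in HeLa and A549 cells, with concentration- and time-dependent exposures.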
# [25] = test system: A549; experiment: Potentiation of cisplatin-induced apoptosis in human A549 cells at 32.7 uM measured after 24 hrs in presence of cisplatin by annexinV-FITC/propidium iodide staining based flow cytometry (reference value: 36.9%); format: functional
# [26] = test system: A549; experiment: Induction of cell cycle arrest in human A549 cells assessed as accumulation at G2/M phase at 32.7 uM measured after 24 hrs by propidium iodide/RNase staining based flow cytometry (reference value: 11.7 %); format: functional
# [27] = Toxicity in Kunming mouse implanted with mouse U14 cells assessed as reduction in body weight at 1.5 mg/kg, ip administered on day 2, 5, 8 cotreated with cisplatin at 5 mg/kg, ip on day 1, 4, 7 and measured after 1 week; format: organism-based; conditions: in vivo, 168 h, time 1 weeks; method in brief: as §3
# [28] = test system: HeLa; experiment: Potentiation of cisplatin-induced apoptosis in human HeLa cells assessed as late apoptotic cells at 6.8 uM measured after 24 hrs in presence of cisplatin by annexinV-FITC/propidium iodide staining based flow cytometry (reference value: 54%); format: functional
# [29] = Toxicity in Kunming mouse implanted with mouse U14 cells assessed as change in body weight at 1.5 mg/kg, ip administered on day 2, 5, 8; format: organism-based; conditions: in vivo, 72 h, time 3 day; method in brief: as §3
# [30] = test system: HeLa; experiment: Inhibition of PP2A in human HeLa cells assessed as enzyme activity at 10 uM measured after 3 hrs by malachite green phosphatase assay relative to control; format: cell-based; design: scale not given: the % may be the effect or the level left
# Method in brief: (§6)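 PP2A activity measured in HeLa cells after 3 h exposure to compound, alone or combined with cisplatin. Activity expressed as % of untreated control.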
# [31] = test system: HeLa; experiment: Inhibition of PP2A in human HeLa cells assessed as enzyme activity at 10 uM measured after 3 hrs in presence of cisplatin by malachite green phosphatase assay relative to control; format: cell-based; design: scale not given: the % may be the effect or the level left; method in brief: as §6
# [32] = test system: HeLa; experiment: Induction of apoptosis in human HeLa cells assessed as early apoptotic cells at 6.8 uM measured after 24 hrs by annexinV-FITC/propidium iodide staining based flow cytometry relative to control; format: functional
# [33] = test system: HeLa; experiment: Inhibition of PP2A in human HeLa cells assessed as increase in phosphorylated ERK expression level at 2.5 uM measured after 24 hrs by Western blot analysis; format: cell-based; method in brief: as §4
# [34] = test system: HeLa; experiment: Induction of apoptosis in human HeLa cells assessed as late apoptotic cells at 6.8 uM measured after 24 hrs by annexinV-FITC/propidium iodide staining based flow cytometry relative to control; format: functional
# [35] = test system: A549; experiment: Potentiation of cisplatin-induced cell cycle arrest in human A549 cells assessed as accumulation at G2/M phase at 32.7 uM measured after 24 hrs in presence of cisplatin by propidium iodide/RNase staining based flow cytometry (reference value: 36.13 %); format: functional
# [36] = test system: HeLa; experiment: Effect on total Akt expression in human HeLa cells at 2.5 uM measured after 24 hrs in presence of cisplatin by Hoechst staining based immunofluorescence assay; format: functional, cell-based
# [37] = test system: HeLa; experiment: Potentiation of cisplatin-induced apoptosis in human HeLa cells assessed as early apoptotic cells at 6.8 uM measured after 24 hrs in presence of cisplatin by annexinV-FITC/propidium iodide staining based flow cytometry (reference value: 4.8%); format: functional
# [38] = test system: HeLa; experiment: Effect on total ERK level in human HeLa cells at 2.5 uM measured after 24 hrs by Hoechst staining based immunofluorescence assay; format: functional, cell-based
# [39] = test system: A549; experiment: Synergistic anticancer activity against human A549 cells assessed as combination index at cisplatin:compound ratio of 1:0.5 to 1:3 measured after 24 hrs in presence of cisplatin by MTT based Chou-Talalay method; format: functional; method in brief: as §2
# [40] = test system: HeLa; experiment: Synergistic anticancer activity against human HeLa cells assessed as combination index at cisplatin to compound ratio of 1:0.5 measured after 24 hrs by MTT based Chou-Talalay method; format: functional; method in brief: as §2
# [41] = test system: A549; experiment: Anticancer activity against human A549 cells assessed as reduction in cell viability measured after 24 to 72 hrs by MTT assay; format: functional, cell-based; conditions: time 24-72 hrs; method in brief: as §5
# [42] = test system: HeLa; experiment: Potentiation of cisplatin-induced cell cycle arrest in human HeLa cells assessed as accumulation at G2/M phase at 6.8 uM measured after 24 hrs in presence of cisplatin by propidium iodide/RNase staining based flow cytometry (reference value: 11.69 %); format: functional
# [43] = test system: HeLa; experiment: Inhibition of PP2A in human HeLa cells assessed as increase in phosphorylated Akt expression level at 2.5 uM measured after 24 hrs in presence of cisplatin by Hoechst staining based immunofluorescence assay; format: cell-based
# [44] = test system: HeLa; experiment: Antagonistic anticancer activity against human HeLa cells assessed as combination index at cisplatin to compound ratio of 1:0.3 measured after 48 to 72 hrs by MTT based Chou-Talalay method; format: functional; conditions: time 48-72 hrs; method in brief: as §2
# [45] = test system: A549; experiment: Potentiation of cisplatin-induced cell cycle arrest in human A549 cells assessed as accumulation at G1 phase at 32.7 uM measured after 24 hrs in presence of cisplatin by propidium iodide/RNase staining based flow cytometry (reference value: 42.35%); format: functional
# [46] = test system: HeLa; experiment: Potentiation of cisplatin-induced cell cycle arrest in human HeLa cells assessed as accumulation at G1 phase at 6.8 uM measured after 24 hrs in presence of cisplatin by propidium iodide/RNase staining based flow cytometry (reference value: 61.13 %); format: functional
structure (smiles),measurement,setting,value
CC(C)(C)OC(=O)N1CCN(C(=O)C2C3CCC(O3)C2C(=O)O)CC1 (stereo unspecified),Activity,[1],35.5%
same,inhibition,[2],Active
same,Activity,[3],Tde
same,Activity,[4],36.61%
same,growth inhibition (GI),[5],inactive
same,inhibition,[6],Active
same,Activity,[7],inactive
same,Activity,[8],34.21%
same,Activity,[9],inactive
same,CI50,[10],<1
same,Activity,[11],52.07%
same,CI50,[12],>1
same,growth inhibition (GI),[13],Active
same,Activity,[14],inactive
same,Activity,[15],97 mm3
same,Activity,[16],27.87%
same,Activity,[17],Non-Toxic
same,inhibition,[18],Active
same,Activity,[19],inactive
same,inhibition,[20],Active
same,Activity,[21],42.51%
same,Activity,[22],45.71%
same,Activity,[23],23.28%
same,Activity,[24],Dose-dependent effect
same,Activity,[25],41.5%
same,Activity,[26],11.32%
same,Activity,[27],Toxic
same,Activity,[28],64.1%
same,Activity,[29],Toxic
same,Activity,[30],78.5%
same,Activity,[31],86%
same,Activity,[32],5.4%
same,inhibition,[33],Active
same,Activity,[34],21.8%
same,Activity,[35],15.34%
same,Activity,[36],inactive
same,Activity,[37],6.4%
same,Activity,[38],inactive
same,CI50,[39],<1
same,CI50,[40],<1
same,Activity,[41],Active
same,Activity,[42],31.46%
same,inhibition,[43],Active
same,CI50,[44],>1
same,Activity,[45],38.95%
same,Activity,[46],40.67%
